Data on one molecule can be found in ChEMBL document CHEMBL5653624 (Biochem Pharmacol, 2016).

For data set [1], the target named is Histone deacetylase 1 (Mus musculus) (UniProt O09106). In words: Effect on HDAC1 nuclear localization in LPS/IFNgamma-stimulated mouse RAW264.7 cells preincubated for 20 hrs followed by LPS/IFNgamma stimulation and measured after 1 hr by Western blot analysis. It counts as cell-based. The gist of the method:
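RAW 264.7 cells treated for 20 h, then 1 h LPS/IFNγ, and fractionated into nuclear and cytosolic parts. Fractions immunoblotted, with PARP-1 and β-actin as internal controls. Densitometry with vehicle control set at 100%. Mean ± SD of 3–4 independent experiments.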
In general terms: Immunoblotting shows a protein as a band on a membrane.

The test system of data set [2] is HASMC. In words: Antiinflammatory activity in HASMC cells assessed as effect on LPS/IFNgamma-induced iNOS gene expression at 2 uM […] and measured after 4 hrs by RT-qPCR analysis. Type of data set: functional, cell-based. The settings on record: Homo sapiens. The gist of the method: (§1)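 HBE cells (passage 73–103) or immortalized hASM cells (2–3 donors, passage 27–35), serum-starved. Then 2 μM RGFP966 for 20 h, with LPS/IFNγ for the last 4 h. Total RNA isolated; RT-qPCR by 2−ΔΔCt, fold change versus LPS/IFNγ control. Mean ± SD of 3–5 independent experiments.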
In general terms: In qPCR the cycle at which signal appears reflects the starting amount.

The target in data set [3] is T1, Histone deacetylase 3 (Mus musculus) (UniProt O88895).
T1 sequence (whole entry): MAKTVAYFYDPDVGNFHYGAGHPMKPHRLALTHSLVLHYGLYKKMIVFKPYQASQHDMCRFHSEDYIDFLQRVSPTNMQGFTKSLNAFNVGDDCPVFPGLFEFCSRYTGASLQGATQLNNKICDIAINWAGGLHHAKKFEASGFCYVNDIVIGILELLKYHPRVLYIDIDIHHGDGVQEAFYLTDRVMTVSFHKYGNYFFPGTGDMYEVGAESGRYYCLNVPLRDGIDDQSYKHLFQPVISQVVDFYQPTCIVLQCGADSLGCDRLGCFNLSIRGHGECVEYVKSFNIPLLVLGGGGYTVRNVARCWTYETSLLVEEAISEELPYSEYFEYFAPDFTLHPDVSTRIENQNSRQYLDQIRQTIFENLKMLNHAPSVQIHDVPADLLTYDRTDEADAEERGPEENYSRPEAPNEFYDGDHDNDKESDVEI
The data set can be described thus: Inhibition of HDAC3 in mouse RAW264.7 cells assessed as effect on LPS/IFNgamma-induced IkappaBalpha activation preincubated for 20 hrs followed by LPS/IFNgamma stimulation and measured after 1 hr by Western blot analysis. It counts as cell-based.

Data set [4] deals with Lung. In words: Antiinflammatory activity in C57bl/6 mouse precision-cut lung slices assessed as upregulation of LPS/IFNgamma-induced Fizz1 gene expression at 1 to 10 uM preincubated for 20 hrs followed by LPS/IFNgamma stimulation and measured after 4 hrs by RT-qPCR analysis. The conditions noted are these: dose 1-10 µM, time 24.0 hrs. It counts as functional, tissue-based. The gist of the method: (§2)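 PCLS, 250 μm thick, cut from agarose-filled lungs of male C57bl/6 mice (24–28 g, 8–10 weeks). Three slices per well at 37 °C, 5% CO2. Slices received RGFP966 at 1 and 10 μM final for 20 h, with 10 ng/ml LPS and 10 ng/ml IFNγ stimulation. RNA isolated; RT-qPCR fold change versus LPS/IFNγ control by 2−ΔΔCt. Mean ± SD, n = 3–5.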

The subject of data set [5] is HASMC. The data set can be described thus: Antiinflammatory activity in HASMC cells assessed as effect on LPS/IFNgamma-induced TNFalpha gene expression at 2 uM […] and measured after 4 hrs by RT-qPCR analysis. Type of data set: functional, cell-based. The settings on record: Homo sapiens. The gist of the method:
as §1

The subject of data set [6] is HASMC. The data set can be described thus: Antiinflammatory activity in HASMC cells assessed as effect on LPS/IFNgamma-induced IL-12b gene expression at 2 uM […] and measured after 4 hrs by RT-qPCR analysis. It counts as functional, cell-based. The settings on record: Homo sapiens. A digest of the protocol:
as §1

Data set [7] concerns the target T1, Histone deacetylase 3 (Mus musculus). In words: Inhibition of HDAC3 in mouse RAW-Blue cells assessed as reduction in LPS/IFNgamma-induced NF-kappaB p65 transcriptional activity preincubated for 16 hrs followed by LPS/IFNgamma stimulation and measured after 4 hrs by SEAP reporter gene assay. The conditions noted are these: time 20.0 hrs. Type of data set: cell-based. The gist of the method:
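RAW-Blue cells (RAW 264.7-derived, stably expressing an NF-κB/AP-1-inducible secreted embryonic alkaline phosphatase) exposed to inhibitor for 20 h total, with 10 ng/ml LPS plus 10 ng/ml IFNγ added for the final 4 h. Supernatant mixed with QUANTI-Blue medium, 37 °C 1–2 h in the dark, absorbance 630 nm; reported as % of control.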

The test system of data set [8] is HBE. The data set can be described thus: Antiinflammatory activity in HBE cells assessed as effect on LPS/IFNgamma-induced iNOS gene expression at 2 uM […] by RT-qPCR analysis. Type of data set: functional, cell-based. The conditions noted are these: Homo sapiens. The gist of the method: as §1
The subject of data set [9] is HASMC. In words: Cytotoxicity against HASMC cells assessed as reduction in cell viability at 2 uM measured after 20 hrs by MTS assay. It counts as toxicity, cell-based. The conditions noted are these: human. A digest of the protocol:
(§3)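 MTS viability assay. RAW 264.7 cells seeded at 25,000 cells/cm2; HBE and hASM cells at 70% confluency and serum-starved for 24 h. Exposure for 20 h with LPS/IFNγ stimulation. MTS reagent added for 1 h at 37 °C in the dark, absorbance read at 490 nm. LPS/IFNγ-stimulated cells without inhibitor set at 100%.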

Data set [10] has as its system RAW264.7. In words: Antiinflammatory activity in mouse RAW264.7 cells assessed as down regulation of LPS/IFNgamma-induced IL-1beta gene expression at 1 uM preincubated for 20 hrs followed by LPS/IFNgamma stimulation and measured after 4 hrs by RT-qPCR analysis. It counts as functional, cell-based. The settings on record: time 24.0 hrs. A digest of the protocol:
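RAW 264.7 macrophages in DMEM/10% FBS received 1 μM RGFP966 for 20 h, with LPS/IFNγ for the last 4 h. Washed with cold DPBS, total RNA isolated, integrity checked by 28S/18S. RT-qPCR by comparative Ct (2−ΔΔCt), fold change versus LPS/IFNγ control. Mean ± SD of 3–5 independent experiments.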

The test system of data set [11] is Lung. In words: Antiinflammatory activity in C57bl/6 mouse precision-cut lung slices assessed as upregulation of LPS/IFNgamma-induced IL-1beta gene expression at 1 to 10 uM preincubated for 20 hrs followed by LPS/IFNgamma stimulation and measured after 4 hrs by RT-qPCR analysis relative to control. It counts as functional. The conditions noted are these: dose 1-10 µM; time 24 hrs. A digest of the protocol: as §2

The subject of data set [12] is Lung. In words: Antiinflammatory activity in C57bl/6 mouse precision-cut lung slices assessed as down regulation of LPS/IFNgamma-induced iNOS gene expression at 1 to 10 uM preincubated for 20 hrs followed by LPS/IFNgamma stimulation and measured after 4 hrs by RT-qPCR analysis. Type of data set: functional, tissue-based. The conditions noted are these: dose 1-10 µM, time 24.0 hrs. The gist of the method:
as §2

For data set [13], the target named is T1, Histone deacetylase 3 (Mus musculus). In words: Inhibition of HDAC3 in mouse RAW264.7 cells assessed as effect on histone H3 acetylation measured after 20 hrs by Western blot analysis. Type of data set: cell-based. The gist of the method: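 Histones extracted from RAW 264.7 cells after 20 h inhibitor treatment, protein quantified by micro BCA (BSA standard), and H3 and H4 acetylation assessed by Western blot versus vehicle-treated cells.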

Data set [14] relates to RAW264.7. In words: Cytotoxicity against mouse RAW264.7 cells assessed as reduction in cell viability at 1 uM measured after 20 hrs by MTS assay. It counts as toxicity, cell-based. The settings on record: raw264.7, 20 h. The gist of the method:
as §3
(Tetrazolium dyes change colour on reduction, which living cells bring about.)

For data set [15], the system named is RAW264.7. The data set can be described thus: Antiinflammatory activity in LPS/IFNgamma-stimulated mouse RAW264.7 cells assessed as reduction in HDAC1 expression preincubated for 20 hrs followed by LPS/IFNgamma stimulation and measured after 4 hrs by Western blot analysis. The settings on record: time 24.0 hrs. It counts as functional, cell-based. A digest of the protocol: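 RAW 264.7 cells were LPS/IFNγ-stimulated after inhibitor exposure, then lysed in Hepes/Triton buffer containing DTT, butyrate and protease inhibitors, freeze-thawed and cleared. Immunoblot with milk blocking and overnight primary antibody at 4 °C. Densitometry normalized to β-actin, LPS/IFNγ control set at 100%. Mean ± SD of 4 independent experiments.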

Structures are written as SMILES. The source made the active and inactive calls. The rule behind the calls is not given here.

Histone deacetylase 1 (Mus musculus), sequence (O09106 whole entry): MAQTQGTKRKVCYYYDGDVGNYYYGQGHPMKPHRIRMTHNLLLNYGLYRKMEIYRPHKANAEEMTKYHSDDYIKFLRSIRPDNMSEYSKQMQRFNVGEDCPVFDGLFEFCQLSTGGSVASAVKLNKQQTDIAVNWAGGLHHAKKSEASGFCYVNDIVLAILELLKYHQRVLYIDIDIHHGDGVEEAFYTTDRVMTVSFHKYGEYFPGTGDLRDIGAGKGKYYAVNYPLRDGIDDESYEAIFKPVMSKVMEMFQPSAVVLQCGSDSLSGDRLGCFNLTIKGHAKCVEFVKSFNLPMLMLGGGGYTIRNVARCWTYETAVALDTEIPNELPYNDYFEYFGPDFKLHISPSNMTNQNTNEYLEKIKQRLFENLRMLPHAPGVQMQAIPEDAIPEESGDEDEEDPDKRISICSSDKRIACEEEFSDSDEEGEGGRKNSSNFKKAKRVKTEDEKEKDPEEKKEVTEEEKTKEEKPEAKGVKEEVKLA

In the case of `Nc1cc(F)ccc1NC(=O)/C=C/c1cnn(C/C=C/c2ccccc2)c1`, the outcome in data set [1], in data set [2], in data set [5], in data set [6] and in data set [8] was inactive. The inhibition result in data set [3] and in data set [13] was “inactive” throughout. Besides, the outcome in data set [4], in data set [10], in [12] and in [15] was Active. For the same molecule, in data set [7], the inhibition entry was “Active”. Besides, the Activity result in data set [9] and in data set [14] was “Non-Toxic” in each case. Moreover, in data set [11], the “fold change (FC)” value was >2.
